Measurements: ChEMBL document CHEMBL1221254, “Succinic acid amides as P2-P3 replacements for inhibitors of interleukin-1beta converting enzyme (ICE or caspase 1)” (Bioorg Med Chem Lett, 2010)

Tests used:
[1] = Selectivity ratio of human ICE to caspase 3
[2] = Selectivity ratio of human ICE to caspase 8
[3] = Selectivity ratio of human ICE to caspase 4
[4] = Half life in Wistar rat at 25 mg/kg, po; assay type: ADME, organism-based; parameters: dose 25 mg/kg, route oral; conditions: in vivo
Outline: (§1)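 Wistar rats received 25 mg/kg orally in a vehicle of 10% DMSO, 11.25% Trappsol and D5W. Compound was measured in blood by LC/MS.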

[5] = Selectivity ratio of human ICE to caspase 6
Homo sapiens = species: Homo sapiens; experiment: Half life in human plasma
[6] = Oral bioavailability in Wistar rat at 25 mg/kg; assay type: ADME, organism-based; conditions: in vivo; outline: as §1

| SMILES | Selectivity ratio [1] | Selectivity ratio [2] | Selectivity ratio [3] | half-life [4] | Selectivity ratio [5] | half-life (Homo sapiens) | bioavailability [6] |
| --- | --- | --- | --- | --- | --- | --- | --- |
| CCO[C@@H]1OC(=O)CC1NC(=O)[C@@H]1CCCN2C(=O)CC[C@H](NC(=O)c3nccc4ccccc34)C(=O)N12 (some centres undefined) | > 200 | > 200 | > 200 | 0.87 h | > 200 |  |  |
| CCOC1OC(=O)C[C@@H]1NC(=O)[C@@H](CC(=O)NCCc1cccc2ncccc12)C(C)C (some centres undefined) | > 200 | > 200 | > 200 | 0.87 h | > 200 |  |  |
| CC(C)[C@H](CC(=O)NCCc1cccc2ncccc12)C(=O)N[C@H]1CC(=O)O[C@@H]1OC1CCCC1 | > 200 | > 200 | > 200 |  | > 200 | 5.1 h | 5% |
| CCO[C@@H]1OC(=O)C[C@@H]1NC(=O)[C@@H](CC(=O)NCCc1cccc2ncccc12)C(C)C | > 200 | > 200 | > 200 |  | > 200 | 0.87 h | 25% |
| CCOC1OC(=O)C[C@@H]1NC(=O)[C@@H](CC(=O)NCCn1c(C)nc2ccccc21)C(C)C (some centres undefined) | > 200 | > 200 | > 200 | 1.6 h | > 200 |  |  |
| CCCO[C@H]1OC(=O)C[C@@H]1NC(=O)[C@@H](CC(=O)NCCc1cccc2ncccc12)C(C)C | > 200 | > 200 | > 200 |  | > 200 | 10 h | 35% |
| CCOC1OC(=O)C[C@@H]1NC(=O)[C@@H](CC(=O)NCCc1c(C)[nH]c2ccccc12)C(C)C (some centres undefined) | > 200 | > 200 | > 200 | 1.27 h | > 200 |  |  |
| CCCO[C@@H]1OC(=O)C[C@@H]1NC(=O)[C@@H](CC(=O)NCCc1cccc2ncccc12)C(C)C | > 200 | > 200 | > 200 |  | > 200 | 2 h | 9% |
